From ChEMBL document CHEMBL1124174, “Substituted benzamides. 1. Potential nondopaminergic antagonists of chemotherapy-induced nausea and emesis” (J Med Chem, 1988)

Tests used:
[1] = system: Mustela putorius furo; test: In vivo antagonism of cisplatin-induced emesis in ferret measured as percentage protection for twice the dose of 3 mg/kg and in 2 ferrets; type: functional
How it was run: (§1)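 Nonfasted castrated male Fitch ferrets (1–1.5 kg) had jugular catheters implanted ≥48 h earlier under anesthesia. Compounds or saline were given iv twice, 5 min before and 90 min after cisplatin (12 mg/kg iv; 12 mg/mL in warm 0.9% saline). Emesis was observed up to 4 h; events within 1 min counted as one episode. Results were given as mean emetic episodes and % protection versus a pooled historical/concurrent control. t test versus saline.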

[2] = biological target: D(2) dopamine receptor (Rattus norvegicus) (UniProt P61169); test: In vivo antagonism activity against D2 receptor was measured as stereotypy in rat when administered subcutaneously; type: functional, organism-based
Chain of D(2) dopamine receptor (Rattus norvegicus) (P61169 whole entry): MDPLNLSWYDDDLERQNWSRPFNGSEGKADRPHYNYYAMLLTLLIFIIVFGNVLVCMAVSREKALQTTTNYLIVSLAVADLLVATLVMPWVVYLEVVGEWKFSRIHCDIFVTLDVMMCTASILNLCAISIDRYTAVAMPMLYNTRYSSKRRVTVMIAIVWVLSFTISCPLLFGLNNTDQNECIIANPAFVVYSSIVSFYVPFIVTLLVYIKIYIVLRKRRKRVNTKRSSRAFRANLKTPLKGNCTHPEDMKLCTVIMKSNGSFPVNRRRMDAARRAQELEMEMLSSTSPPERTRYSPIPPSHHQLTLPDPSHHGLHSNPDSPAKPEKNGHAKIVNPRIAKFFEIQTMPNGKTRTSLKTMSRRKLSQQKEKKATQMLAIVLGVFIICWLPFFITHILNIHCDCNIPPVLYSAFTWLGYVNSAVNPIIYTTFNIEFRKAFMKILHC
How it was run: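 Male Long Evans rats (275 g) were dosed sc in dilute aqueous HCl (pH 4.5-5.5) 30 min before apomorphine (1 mg/kg sc).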

[3] = biological target: D(2) dopamine receptor (Rattus norvegicus) (UniProt P61169); test: In vivo antagonistic activity against dopamine D2 receptor was measured as catalepsy in rat when administered subcutaneously; type: functional, organism-based
How it was run: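 Male Long Evans rats (275 g) received graded sc doses in dilute aqueous HCl (pH 4.5-5.5). They were observed 180 min for catalepsy, scored when the animal stayed stationary ≥15 s on a four-cork template.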

[4] = system: Canis familiaris; test: In vivo antagonism of cisplatin-induced emesis in dog measured as percentage protection for twice the dose of 1 mg/kg in 2 dogs; type: functional, Canis lupus familiaris
How it was run: (§2)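 Nonfasted mature male or female beagles were dosed sc twice, 30 min before and 120 min after cisplatin (3 mg/kg iv; 3 mg/mL in warm 0.9% saline, used immediately). Emesis was observed up to 5 h; events within 2 min counted as one episode. Results were given as mean emetic episodes and % protection versus a dynamic control (historical and concurrent saline means pooled). t test versus saline.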

[5] = biological target: D(2) dopamine receptor (Rattus norvegicus, UniProt P61169); test: In vitro antagonistic activity against Dopamine receptor D2 was evaluated for the inhibition of [3H]spiperone binding
Chain of D(2) dopamine receptor (P61169 whole entry): as above
How it was run: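 Rat striatal membranes were prepared by differential centrifugation in 50 mM Tris pH 7.4 at 4 °C. Membrane protein (10 mg) was incubated 15 min at 37 °C with 0.1 nM [3H]spiperone and varying competitor concentrations. Buffer: 50 mM Tris HCl pH 7.5, 0.1% ascorbic acid, pargyline, 120 mM NaCl, 5 mM KCl, 2 mM CaCl2, 1 mM MgCl2. (+)-Butaclamol defined nonspecific binding. Bound ligand was collected by filtration and scintillation counted. IC50 by log-logit regression.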

[6] = system: Mustela putorius furo; test: In vivo antagonism of cisplatin-induced emesis in ferret measured as emetic episodes, twice the dose of 3 mg/kg and in 2 ferrets; type: functional; how it was run: as §1
[7] = biological target: D(2) dopamine receptor (Canis lupus familiaris) (UniProt Q9GJU1); test: In vivo antagonism activity against dopamine D2 receptor was measured as emesis in dog when administered subcutaneously; type: functional, organism-based
Chain of D(2) dopamine receptor (Canis lupus familiaris) (Q9GJU1 whole entry): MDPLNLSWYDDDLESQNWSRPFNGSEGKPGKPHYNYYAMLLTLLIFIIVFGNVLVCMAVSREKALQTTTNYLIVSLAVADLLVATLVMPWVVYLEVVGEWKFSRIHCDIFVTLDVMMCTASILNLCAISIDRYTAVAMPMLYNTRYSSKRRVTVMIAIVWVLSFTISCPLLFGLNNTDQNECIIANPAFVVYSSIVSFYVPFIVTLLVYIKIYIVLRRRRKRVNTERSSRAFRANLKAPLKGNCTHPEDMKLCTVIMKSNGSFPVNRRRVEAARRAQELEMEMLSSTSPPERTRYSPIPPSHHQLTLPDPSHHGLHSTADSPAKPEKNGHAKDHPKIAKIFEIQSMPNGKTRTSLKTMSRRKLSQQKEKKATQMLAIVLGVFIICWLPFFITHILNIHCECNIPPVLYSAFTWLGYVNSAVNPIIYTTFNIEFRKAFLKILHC

[8] = system: Canis familiaris; test: In vivo antagonism of cisplatin-induced emesis in dog measured as emetic episodes, twice the dose of 1 mg/kg in 2 dogs; type: functional, Canis lupus familiaris; how it was run: as §2
[9] = system: Canis familiaris; test: In vivo antagonism of cisplatin-induced emesis in dog measured as percentage protection for twice the dose of 3 mg/kg in 2 dogs; type: functional, Canis lupus familiaris; how it was run: as §2
[10] = system: Mustela putorius furo; test: In vivo antagonism of cisplatin-induced emesis in ferret measured as percentage protection for twice the dose of 3 mg/kg and in 3 ferrets; type: functional; how it was run: as §1
[11] = system: Canis familiaris; test: In vivo antagonism of cisplatin-induced emesis in dog measured as percentage protection for twice the dose of 6 mg/kg in 2 dogs; type: functional, Canis lupus familiaris; how it was run: as §2
[12] = system: Canis familiaris; test: In vivo antagonism of cisplatin-induced emesis in dog measured as emetic episodes, twice the dose of 6 mg/kg in 2 dogs; type: functional, Canis lupus familiaris; how it was run: as §2
[13] = system: Mustela putorius furo; test: In vivo antagonism of cisplatin-induced emesis in ferret measured as percentage protection for twice the dose of 31 mg/kg and in 3 ferrets; type: functional; conditions: dose 1 mg/kg; in the assay text read “1 mg/kg” for “31 mg/kg”; how it was run: as §1
[14] = system: Mustela putorius furo; test: In vivo antagonism of cisplatin-induced emesis in ferret measured as emetic episodes, twice the dose of 3 mg/kg and in 3 ferrets; type: functional; how it was run: as §1
[15] = system: Canis familiaris; test: In vivo antagonism of cisplatin-induced emesis in dog measured as emetic episodes, twice the dose of 3 mg/kg in 2 dogs; type: functional, Canis lupus familiaris; how it was run: as §2
[16] = system: Mustela putorius furo; test: In vivo antagonism of cisplatin-induced emesis in ferret measured as emetic episodes, twice the dose of 1 mg/kg and in 3 ferrets; type: functional; how it was run: as §1
[17] = system: Mustela putorius furo; test: in vivo antagonism of cisplatin-induced emesis in ferret measured as emetic episodes, twice the dose of 3 mg/kg and in 3 ferrets; type: functional
How it was run: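 Nonfasted castrated male Fitch ferrets (1–1.5 kg) carried jugular vein catheters implanted at least 48 h earlier under general anesthesia. Test compound or saline was given iv twice, 5 min before and 90 min after cisplatin (12 mg/kg iv; 12 mg/mL in warm saline). Emesis was watched for 4 h, with events within 1 min counted as one episode. % protection is relative to a pooled historical-plus-concurrent control, with t test versus saline.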

[18] = system: Mustela putorius furo; test: In vivo antagonism of cisplatin-induced emesis in ferret measured as emetic episodes, twice the dose of mg/kg and in 3 ferrets; type: functional; how it was run: as §1
[19] = system: Mustela putorius furo; test: In vivo antagonism of cisplatin-induced emesis in ferret measured as percentage protection for twice the dose of 1 mg/kg and in 3 ferrets; type: functional; how it was run: as §1
[20] = system: Canis familiaris; test: In vivo antagonism of cisplatin-induced emesis in dog measured as emetic episodes, twice the dose of 6 mg/kg in 3 dogs; type: functional, Canis lupus familiaris
How it was run: (§3)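 Nonfasted mature male or female beagles received test compound or saline sc twice, 30 min before and 120 min after cisplatin (3 mg/kg iv; 3 mg/mL in warm 0.9% saline, used at once). Emesis observed up to 5 h. Emetic episode = expulsion of stomach content; events within 2 min counted as one. Protection calculated against a dynamic control (historical mean pooled with concurrent saline control).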

[21] = system: Canis familiaris; test: In vivo antagonism of cisplatin-induced emesis in dog measured as percentage protection for twice the dose of 6 mg/kg in 3 dogs; type: functional, Canis lupus familiaris; how it was run: as §3

CCN(CC)CCNC(=O)c1cc(Cl)c(N)cc1OCOCCOC
Protection [1]: 100%
ED50 [2]: > 40 mg/kg
ED50 [3]: > 40 mg/kg
Protection [4]: 72%
IC50 [5]: > 1000 nM
Emetic episodes [6]: 0
ED50 [7]: > 3 mg/kg
Emetic episodes [8]: 3.5

C#CCOc1cc(N)c(Cl)cc1C(=O)NCCN(CC)CC
Protection [9]: 72%
Protection [10]: 50%
ED50 [2]: > 40 mg/kg
ED50 [3]: > 40 mg/kg
Protection [11]: 73%
Emetic episodes [12]: 2
IC50 [5]: > 1000 nM
Protection [13]: 40%
Emetic episodes [14]: 3.3
ED50 [7]: > 1 mg/kg
Emetic episodes [15]: 3.5
Emetic episodes [16]: 4.3

CCN(CC)CCNC(=O)c1cc(Cl)c(N)cc1OCC(C)OC (stereo not given)
Protection [10]: 86%
ED50 [2]: > 40 mg/kg
ED50 [3]: > 40 mg/kg
Emetic episodes [17]: 1
IC50 [5]: > 1000 nM
ED50 [7]: > 3 mg/kg
Emetic episodes [18]: 3
Protection [19]: 57%

O=c1[nH]c2ccccc2n1CCCN1CCC(n2c(=O)[nH]c3cc(Cl)ccc32)CC1 [DOMPERIDONE]
Protection [10]: 50%
ED50 [2]: > 40 mg/kg
ED50 [3]: > 40 mg/kg
Emetic episodes [20]: 9.7
Emetic episodes [14]: 3.3
ED50 [7]: 0.08 mg/kg
Protection [21]: 30%
